High-throughput results from PubChem BioAssay.
This is a sample that favours compounds with a hit; in the whole collection about 2.3% have one here.
TRPC6 activator – mouse TRPC6 channel activation | Q61143 | HEK293-TRPC6 membrane potential dye fluorescence; active compounds read high | B-score at 10 µM | actives 0.13% (n = 310,000) | AID 2550;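 active means B-score of the integrated fluorescence ratio above library mean plus 3 SD, and starting fluorescence ratio within library mean plus 5 SD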;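 further: higher score means more depolarization so channel activation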
TRPC6 inh – mouse TRPC6 channel inhibition; HEK293-TRPC6, membrane potential dye, ACh-evoked depolarization; active compounds read low; B-score at 10 µM; actives 1.1% (n = 310,000);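 active means B-score under library mean minus 3 SD, initial fluorescence not abnormally high, positive integrated signal ratio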;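 further: B-score derived from integrated fluorescence ratio over the kinetic read; more negative B-score means stronger inhibition of depolarization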
TRPC4 potent – allosteric potentiators of mouse TRPC4 channel; Q9QUQ5; HEK293 TRPC4beta/mu-opioid, DAMGO EC20, Fluo-4 Ca2+ flux; active compounds read high; B-score at 10 µM; actives 0.42% (n = 310,000);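 active means B-score of calcium response area above 5 SD of library B-scores, with initial fluorescence ratio within 5 SD of library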;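 further: B-score of integrated fluorescence ratio over time as area under calcium response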
TRPC4 act – TRPC4 (mouse) channel activation | HEK293 TRPC4beta/mu-opioid, Fluo4 calcium fluorescence; active compounds read high | Q9QUQ5 | B-score at 10 µM | actives 0.49% (n = 310,000);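 active means B-score above 5 SD of library B-scores, and initial fluorescence ratio not above library mean plus 5 SD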;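 further: positive B-score marks a calcium rise read as TRPC4 activation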
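Material: HEK293 stable line with TRPC4beta plus mu-opioid receptor; technique: Fluo4 calcium-sensitive dye fluorescence, kinetic, 1 Hz baseline; timing: Fluo4 dye loading 45 min at room temperature, 110 s recording; controls: assay buffer as low control, maximal DAMGO as high control; read-out: integrated baseline-normalised fluorescence ratio, converted to per-well B score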
TRPC4 block – blocks the mouse TRPC4 cation channel; AID 2247; actives 0.39% (n = 300,000); Q9QUQ5; B-score at 10 µM; HEK293 TRPC4beta/mu-opioid, DAMGO-evoked Fluo4 calcium flux; active compounds read low;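 active means B-score over 3 SD under the library average, no early fluorescence shift, positive overall ratio signal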
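material = TRPC4beta/mu-opioid receptor HEK293 cell line | probe or stimulus = sequential submaximal and maximal DAMGO stimulation | compound dosing = one concentration per compound | measured by = Fluo4 Ca2+ flux fluorescence | evaluation = integrated fluorescence ratio relative to baseline, converted to per-well B score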
TRPC4 spec 2 – second check of whether TRPC6 inhibitors also affect mouse TRPC4; HEK293 TRPC4/MOR, membrane potential dye fluorescence; channel activated by saturating DAMGO dose; actives 42% (n = 920); inhibition, % at 10 µM; shares compounds with TRPC6 inh;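 active means compounds whose fluorescence signal differed from control wells by over 3 SD, either direction, in both duplicate plates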
TRPC4 spec – selectivity of TRPC6 inhibitors: effect on mouse TRPC4; shares compounds with TRPC6 inh; HEK293 TRPC4/mu-opioid, membrane potential fluorescence; activity change, negative = inhibition, % at 10 µM; actives 61% (n = 920);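 active means rise or fall in signal beyond 3 SD of buffer-only wells in both replicate plates, either sign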;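 further: integrated kinetic ratio of fluorescence range over baseline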
HEK293 MPD ctr 2-1 – second check of TRPC6 inhibitor effects in parental HEK293 cells; shares compounds with TRPC6 inh; parental HEK293 membrane potential dye fluorescence; maximal acetylcholine challenge after compound addition; signal change vs control, % at 10 µM; actives 31% (n = 920); AID 2779;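 active means membrane potential signal moving either way by over 3 SD of the maximum-effect control, in both duplicate plates, meaning non-specific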
HEK293 MPD ctr-1 – counter-screen for TRPC6 inhibitors: effect in parental HEK293 cells. shares compounds with TRPC6 inh. parental HEK293 membrane potential dye fluorescence. membrane potential signal change, % at 10 µM. actives 60% (n = 920). AID 2780;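 active means membrane potential signal shifting up or down by more than 3 SD of buffer-only wells, on both duplicate plates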
HEK293 MPD ctr-2 – parental HEK293 nonspecific activity of TRPC6 modulators; shares compounds with TRPC6 inh; membrane potential dye fluorescence; membrane potential signal change, % at 10 µM; actives 51% (n = 2,400); AID 488924;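 active means membrane potential signal moves up or down beyond 5 SD from buffer-only wells, on both duplicate plates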
HEK293 MPD ctr 2-2 – parental HEK293 nonspecific activity of TRPC6 modulators, second screen; AID 488926; actives 14% (n = 2,400); shares compounds with TRPC6 inh; membrane potential dye fluorescence; after compound, maximal acetylcholine stimulation; inhibition, % at 10 µM;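 active means membrane potential signal drops by more than 5 SD from the mean control signal, in both duplicate plates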;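 further: plate controls were acetylcholine ECmax control wells for no effect and buffer only wells for full effect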
TRPC4/MOR mod – mouse TRPC4 off-target activity of TRPC6 modulators; shares compounds with TRPC6 inh; HEK293 TRPC4/mu-opioid, membrane potential fluorescence; percent change from control (negative = decrease, positive = increase), % at 10 µM; actives 69% (n = 2,400); AID 488927;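 active means membrane potential signal moved up or down beyond 5 SD of buffer control wells, in both duplicate plates, actives on both sides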;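 further: plate controls were assay buffer wells for no effect and DAMGO maximal-effect wells for full effect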
TRPC4/MOR inh 2 – mouse TRPC4 off-target activity of TRPC6 modulators, second screen. shares compounds with TRPC6 inh. HEK293 TRPC4/mu-opioid, membrane potential dye fluorescence; stimulated with maximal-effect DAMGO. inhibition, % at 10 µM. actives 55% (n = 2,400). AID 488928;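 active means drop in membrane potential signal beyond 5 SD of the control wells in both duplicate plates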;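 further: TRPC4 counter screen for TRPC6 hits run under conditions tuned for TRPC6 not TRPC4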
TRPC6 inh conf – mouse TRPC6 inhibitor confirmation; shares compounds with TRPC6 inh; HEK293-TRPC6, membrane potential dye, ACh-evoked depolarization; inhibition, % at 10 µM; actives 43% (n = 3,300);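 active means fluorescence ratio falls more than 5 SD below the full-stimulation control mean, in both duplicate runs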;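 further: integrated fluorescence ratio of peak minus minimum over baseline after agonist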
TRPC6 act conf – confirmation of mouse TRPC6 activators; actives 11% (n = 2,800); HEK293-TRPC6 membrane potential dye fluorescence, FDSS; activation, % at 10 µM; shares compounds with TRPC6 inh; AID 488961;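 active means ratio signal rise beyond 5 SD above unstimulated control wells' mean, seen in both duplicate runs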;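 further: plate controls were buffer EC0 wells for no effect and acetylcholine ECmax response for full effect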
Active calls of the source: *; i = inactive; x = no result given.

SMILES	TRPC6 activator	TRPC6 inh	TRPC4 potent	TRPC4 act	TRPC4 block	HEK293 MPD ctr-2	HEK293 MPD ctr 2-2	TRPC4/MOR mod	TRPC4/MOR inh 2	TRPC6 inh conf	TRPC6 act conf	others
CN(C)CCCNc1nc(-c2ccccc2)nc2ccccc12	i	-7.7*	i	i	i	x	x	x	x	65%*	i	TRPC4 spec 2=40%*;TRPC4 spec=-27%*;HEK293 MPD ctr 2-1=i;HEK293 MPD ctr-1=-347%*
Cc1ccc(-c2nn3c(C)nnc3s2)cc1NC(=O)c1cccnc1	i	-9.7*	i	i	i	-244%*	i	-43%*	40%*	i	i
CCOc1ccc(NC(=O)CC2C(=O)N(CC)C(=S)N2CCNC(C)=O)cc1 (centres undefined)	i	-5.5*	i	i	i	i	i	i	i	i	i
CC(C)[N+](C)(CCOC(=O)C1c2ccccc2Oc2ccccc21)C(C)C	i	-9.5*	i	i	i	x	x	x	x	105%*	i	TRPC4 spec 2=i;TRPC4 spec=i;HEK293 MPD ctr 2-1=-18%*;HEK293 MPD ctr-1=i
CCCCOC(=O)c1ccc(NC(=O)COC(=O)C2CSC3(C)CCC(=O)N23)cc1 (centres undefined)	i	-5.7*	i	i	i	i	i	i	i	75%*	x
CC(=O)Nc1ccc(NC(=O)CSc2nnc(-c3cccs3)n2N)cc1	i	i	i	i	i	x	x	x	x	x	x
CN(C)/C=C/C(=O)c1ccc(OCCN(C)c2ccccn2)cc1	i	-6.7*	i	i	i	x	x	x	x	i	i	TRPC4 spec 2=46%*;TRPC4 spec=37%*;HEK293 MPD ctr 2-1=i;HEK293 MPD ctr-1=i
CCOc1ccc(S(=O)(=O)NCCC(=O)NCCOc2ccccc2OC)cc1	i	i	i	i	i	x	x	x	x	x	x
COc1ccc(C(=O)Nc2cc([N+](=O)[O-])ccc2N2CCN(C)CC2)cc1	i	-17*	i	i	i	-386%*	111%*	-60%*	82%*	86%*	i
CCOc1ccc(CN(C)C(=O)CNC(=O)C2CCCCC2)cc1	i	i	i	i	i	x	x	x	x	x	x
CNC(=O)c1cc2c(=O)n3cc(C)ccc3nc2n(C(C)C)c1=N	i	-7.5*	i	i	i	-157%*	111%*	-48%*	51%*	84%*	i
Cc1ccccc1CSc1nnc(-c2ccncc2)n1C	i	i	i	i	i	x	x	x	x	x	x
Cc1ccc2nc(C)cc(Nc3ccc4c(c3)OCCO4)c2c1	i	-6.3*	i	i	-8*	-72%*	i	i	67%*	64%*	i
